Target: T1, KDM3A (Homo sapiens, UniProt Q9Y4C1)
T1 sequence (Q9Y4C1 1-1321): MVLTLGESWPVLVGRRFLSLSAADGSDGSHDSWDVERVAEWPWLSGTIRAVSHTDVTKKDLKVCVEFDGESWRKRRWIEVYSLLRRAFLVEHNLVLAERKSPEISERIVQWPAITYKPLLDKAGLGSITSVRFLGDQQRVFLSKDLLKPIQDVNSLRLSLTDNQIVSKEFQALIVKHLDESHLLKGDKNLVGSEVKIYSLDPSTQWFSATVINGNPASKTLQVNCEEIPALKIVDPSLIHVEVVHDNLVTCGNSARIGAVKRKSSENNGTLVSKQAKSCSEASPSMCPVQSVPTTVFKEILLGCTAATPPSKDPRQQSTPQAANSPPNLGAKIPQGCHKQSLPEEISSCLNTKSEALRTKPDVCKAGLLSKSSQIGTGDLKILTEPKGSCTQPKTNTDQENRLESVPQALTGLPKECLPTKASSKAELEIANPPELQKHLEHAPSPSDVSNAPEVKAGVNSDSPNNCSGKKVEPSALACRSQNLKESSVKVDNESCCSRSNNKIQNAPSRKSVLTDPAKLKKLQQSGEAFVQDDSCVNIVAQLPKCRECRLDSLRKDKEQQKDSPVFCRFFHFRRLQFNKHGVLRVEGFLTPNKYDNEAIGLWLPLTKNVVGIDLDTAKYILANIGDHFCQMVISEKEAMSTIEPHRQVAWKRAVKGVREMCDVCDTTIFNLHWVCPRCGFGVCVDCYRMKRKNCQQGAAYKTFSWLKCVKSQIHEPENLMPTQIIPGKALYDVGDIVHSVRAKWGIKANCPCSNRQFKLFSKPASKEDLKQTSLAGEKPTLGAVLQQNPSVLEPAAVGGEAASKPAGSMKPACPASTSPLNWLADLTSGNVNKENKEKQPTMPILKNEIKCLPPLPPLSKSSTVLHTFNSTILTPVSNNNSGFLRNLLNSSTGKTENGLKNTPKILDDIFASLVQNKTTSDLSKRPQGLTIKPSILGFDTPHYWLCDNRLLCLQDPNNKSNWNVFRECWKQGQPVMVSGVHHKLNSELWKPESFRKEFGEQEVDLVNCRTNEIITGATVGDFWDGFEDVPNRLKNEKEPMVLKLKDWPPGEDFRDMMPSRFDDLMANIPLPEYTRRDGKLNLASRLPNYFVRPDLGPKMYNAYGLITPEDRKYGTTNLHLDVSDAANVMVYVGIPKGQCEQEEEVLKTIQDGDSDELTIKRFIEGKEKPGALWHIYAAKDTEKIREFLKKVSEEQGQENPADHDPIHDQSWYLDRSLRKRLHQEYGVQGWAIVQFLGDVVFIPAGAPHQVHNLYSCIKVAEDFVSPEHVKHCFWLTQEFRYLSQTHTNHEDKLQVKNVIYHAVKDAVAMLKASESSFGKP
Test: IHC of HCP-1 xenograft tumors, KDM3A
Format: in vivo, mice
Outline: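 Tumours came from ALDHHigh HCP-1 xenografts in NSG mice given test compound IP (3, 10 or 35 mg kg−1) for 16 days. Paraffin sections were deparaffinised and rehydrated, then antigen-unmasked. Peroxidase blocked; sections blocked 1 h in 10% goat serum. Primary antibody overnight at 4 °C, biotinylated secondary 30 min at RT, avidin–biotin peroxidase detection, hematoxylin counterstain.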

Structure (SMILES): O=C1CCC(N2C(=O)c3cccc(NCCOCCOCCOCCOCCNC(=O)c4ccc(O)c5ncccc45)c3C2=O)C(=O)N1 (centres unmarked) [Compound 4, N-(14-((2-(2,6-Dioxopiperidin-3-yl)-1,3-dioxoisoindolin-4-yl)amino)-3,6,9,12-tetraoxatetradecyl)-8-hydroxyquinoline-5-carboxamide]
- KDM3A level (IHC) at high dose (35 mg kg^−1): slight upregulation of KDM3A
- KDM3A degradation in vivo (IHC) (HCP-1 xenograft tumor tissues): confirmed the PROTAC-induced KDM3A and KDM3B degradation in vivo
